Measured values from ChEMBL document CHEMBL1131450, “Synthesis and antitumor evaluation of 2,5-disubstituted-indazolo[4, 3-gh]isoquinolin-6(2H)-ones (9-aza-anthrapyrazoles)” (J Med Chem, 1998).
≈ marks a conversion by molar mass, not a printed value.

Key:
[1] = test system: LoVo; experiment: In vitro cytotoxicity on human colon adenocarcinoma (LoVo ) tumor cell line.; assay type: functional, cell-based
[2] = test system: MX1; experiment: In vivo antitumor activity was measured on MX-1 human mammary carcinoma cells. TWI%=tumor weight inhibition. Optimal dose 24 mg/kg/day.; assay type: functional
[3] = test system: P388; assay type: functional, Mus musculus
[4] = test system: LoVo; experiment: Resistance index measured as the ratio of IC50 of LoVo/Dx cell line to that of LoVo cell line.; assay type: functional, Homo sapiens
[5] = test system: LoVo/Dx (Homo sapiens); experiment: cells
[6] = test system: P388; experiment: In vivo antitumor activity was measured on systemic P388 murine leukemia cells. Optimal dose 4 mg/kg/day.; assay type: functional, Mus musculus
Outline: (§1)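 CD2F1 male mice given 10⁶ P388 leukemia cells iv (day 0); drug given iv on days 1, 4 and 7. Survival expressed as T/C% = median survival time of treated / median survival of controls × 100, reported at optimal dose (mg/kg/day) or maximum tested dose.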

[7] = test system: MX1; experiment: In vivo antitumor activity was measured on MX-1 human mammary carcinoma cells. TWI%=tumor weight inhibition. Optimal dose 9 mg/kg/day.; assay type: functional
[8] = test system: MX1; experiment: In vivo antitumor activity was measured on MX-1 human mammary carcinoma cells. TWI%=tumor weight inhibition. Optimal dose 27 mg/kg/day.; assay type: functional
[9] = test system: P388; experiment: In vivo antitumor activity was measured on systemic P388 murine leukemia cells. Optimal dose 24 mg/kg/day.; assay type: functional, Mus musculus; outline: as §1
[10] = test system: MX1; experiment: In vivo antitumor activity was measured on MX-1 human mammary carcinoma cells. TWI%=tumor weight inhibition. Optimal dose 60 mg/kg/day.; assay type: functional
[11] = test system: P388; experiment: In vivo antitumor activity was measured on systemic P388 murine leukemia cells. Maximum tested dose 40 mg/kg/day.; assay type: functional, Mus musculus; outline: as §1
[12] = test system: MX1; experiment: In vivo antitumor activity was measured on MX-1 human mammary carcinoma cells. TWI%=tumor weight inhibition. Optimal dose 18 mg/kg/day.; assay type: functional
[13] = test system: P388; experiment: In vivo antitumor activity was measured on systemic P388 murine leukemia cells. Maximum tested dose 18 mg/kg/day.; assay type: functional, Mus musculus; outline: as §1
[14] = test system: MX1; experiment: In vivo antitumor activity was measured on MX-1 human mammary carcinoma cells. TWI%=tumor weight inhibition. Optimal dose 40 mg/kg/day.; assay type: functional
[15] = test system: MX1; experiment: In vivo antitumor activity was measured on MX-1 human mammary carcinoma cells. TWI%=tumor weight inhibition. Optimal dose 120 mg/kg/day.; assay type: functional
[16] = test system: MX1; experiment: In vivo antitumor activity was measured on MX-1 human mammary carcinoma cells. TWI%=tumor weight inhibition. Optimal dose 13 mg/kg/day.; assay type: functional
[17] = test system: P388; experiment: In vivo antitumor activity was measured on systemic P388 murine leukemia cells. Optimal dose 7.5 mg/kg/day.; assay type: functional, Mus musculus; outline: as §1
[18] = test system: MX1; experiment: Antitumor activity was measured on MX-1 human mammary carcinoma cells. TWI%=tumor weight inhibition. Optimal dose at 40 mg/kg/day; assay type: functional
[19] = test system: P388; experiment: In vivo antitumor activity was measured on systemic P388 murine leukemia cells. Optimal dose at 40 mg/kg/day; assay type: functional, Mus musculus; outline: as §1
[20] = test system: P388; experiment: In vivo antitumor activity was measured on systemic P388 murine leukemia cells. Maximum tested dose 20 mg/kg/day.; assay type: functional, Mus musculus; outline: as §1
[21] = test system: MX1; experiment: In vivo antitumor activity was measured on MX-1 human mammary carcinoma cells. TWI%=tumor weight inhibition. Optimal dose 90 mg/kg/day.; assay type: functional
[22] = test system: P388; experiment: In vivo antitumor activity was measured on systemic P388 murine leukemia cells. Maximum tested dose 12 mg/kg/day.; assay type: functional, Mus musculus; outline: as §1
[23] = test system: MX1; experiment: In vivo antitumor activity was measured on MX-1 human mammary carcinoma cells. TWI%=tumor weight inhibition. Optimal dose 12 mg/kg/day.; assay type: functional
[24] = test system: MX1; experiment: In vivo antitumor activity was measured on MX-1 human mammary carcinoma cells. TWI%=tumor weight inhibition. Optimal dose 20 mg/kg/day.; assay type: functional
[25] = test system: MX1; experiment: In vivo antitumor activity was measured on MX-1 human mammary carcinoma cells. TWI%=tumor weight inhibition. Optimal dose 2 mg/kg/day.; assay type: functional
[26] = test system: P388; experiment: In vivo antitumor activity was measured on systemic P388 murine leukemia cells. Optimal dose 6 mg/kg/day.; assay type: functional, Mus musculus; outline: as §1
[27] = test system: MX1; experiment: In vivo antitumor activity was measured on MX-1 human mammary carcinoma cells. TWI%=tumor weight inhibition. Optimal dose 17.5 mg/kg/day.; assay type: functional
[28] = test system: P388; experiment: In vivo antitumor activity was measured on systemic P388 murine leukemia cells. Optimal dose 75 mg/kg/day.; assay type: functional, Mus musculus; settings: in the assay text read “7.5 mg/kg/day” for “75 mg/kg/day”; outline: as §1

SMILES | IC50 [5] [µg/mL] | IC50 [1] [µg/mL] | RI [4] | further results
NCCn1nc2c3c(c(NCCNCCO)ccc31)C(=O)c1ccncc1-2 | > 100 | 1.63 (≈ 4.45 µM) | >61 | TWI [8]: 62%; T/C [9]: 194%
CN(C)CCNCCNc1ccc2c3c(nn2CCN(C)C)-c2cnccc2C(=O)c13 | > 100 | 3.2 (≈ 7.59 µM) | >31 | TWI [10]: 25%; T/C [11]: 133%
CN(C)CCn1nc2c3c(c(NCCN4CCNCC4)ccc31)C(=O)c1ccncc1-2 | > 100 | 4.83 (≈ 11.5 µM) | 21 | TWI [12]: 14%; T/C [13]: 113%
CN(C)CCn1nc2c3c(c(NCCn4ccnc4)ccc31)C(=O)c1ccncc1-2 | > 100 | 1.1 (≈ 2.74 µM) | >91 | TWI [15]: 70%; T/C [11]: 150%
NCCNc1ccc2c3c(nn2CCN)-c2cnccc2C(=O)c13 | 15.4 (≈ 47.8 µM) | 0.86 (≈ 2.67 µM) | 18 | TWI [16]: 70%; T/C [17]: 194%
O=C1c2ccncc2-c2nn(CCNCCO)c3ccc(NCCNCCO)c1c23 | > 100 | 4.5 (≈ 11 µM) | >22 | TWI [18]: 89%; T/C [19]: 165%
CN(C)CCn1nc2c3c(c(NCCNS(C)(=O)=O)ccc31)C(=O)c1ccncc1-2 | > 100 | 4.1 (≈ 9.57 µM) | >24 | TWI [10]: 90%; T/C [20]: 111%
CN(C)CCn1nc2c3c(c(NCCN4CCOCC4)ccc31)C(=O)c1ccncc1-2 | 3.63 (≈ 8.63 µM) | 1.35 (≈ 3.21 µM) | 2.7 | TWI [8]: 48%; T/C [9]: 256%
CCN(CC)CCNc1ccc2c3c(nn2CCN)-c2cnccc2C(=O)c13 | 15.7 (≈ 41.5 µM) | 0.52 (≈ 1.37 µM) | 30 | TWI [14]: 51%; T/C [22]: 147%
NCCNc1ccc2c3c(nn2CCNCCO)-c2cnccc2C(=O)c13 | > 100 | 2.17 (≈ 5.92 µM) | >46 | TWI [24]: 74%; T/C [3]: 175%
NCCn1nc2c3c(c(NCCN4CCOCC4)ccc31)C(=O)c1ccncc1-2 | > 100 | 1.76 (≈ 4.48 µM) | >57 | TWI [14]: 32%; T/C [11]: 129%
CNCCNc1ccc2c3c(nn2CCNCCO)-c2cnccc2C(=O)c13 [NORTOPIXANTRONE] | > 100 | 0.54 (≈ 1.42 µM) | >185 | TWI [27]: 96%; T/C [28]: 167%

Second part, led by results:

IC50 [5] [µg/mL] | SMILES | IC50 [1] [µg/mL] | RI [4] | further results
2 (≈ 5.1 µM) | CN(C)CCCn1nc2c3c(c(NCCN(C)C)ccc31)C(=O)c1ccncc1-2 | 0.24 (≈ 0.611 µM) | 8.3 | TWI [2]: 55%; T/C [3]: 270%
0.83 (≈ 2.04 µM) | CCN(CC)CCNc1ccc2c3c(nn2CCN(C)C)-c2cnccc2C(=O)c13 | 0.37 (≈ 0.91 µM) | 2.2 | T/C [6]: 175%; TWI [7]: 35%
13.6 (≈ 38.7 µM) | CN(C)CCn1nc2c3c(c(NCCO)ccc31)C(=O)c1ccncc1-2 | 0.32 (≈ 0.911 µM) | 42.5 | TWI [14]: 97%; T/C ([11]; in the assay text read “Maximum tested dose 12 mg/kg/day” for “Maximum tested dose 40 mg/kg/day”): 167%
> 100 | CN(C)CCn1nc2c3c(c(NCCN(CCO)CCO)ccc31)C(=O)c1ccncc1-2 | 2.13 (≈ 4.86 µM) | >47 | TWI [21]: 97%; T/C [11]: 175%
> 100 | CN(C)CCNc1ccc2c3c(nn2CCO)-c2cnccc2C(=O)c13 | 18.5 (≈ 52.6 µM) | >5.4 | TWI [21]: 16%; T/C [11]: 112%
1.55 (≈ 3.79 µM) | CN(C)CCn1nc2c3c(c(NCCN(C)CCO)ccc31)C(=O)c1ccncc1-2 | 0.049 (≈ 0.12 µM) | 31.6 | T/C [3]: 280%; TWI [23]: 75%
1 (≈ 2.64 µM) | CN(C)CCNc1ccc2c3c(nn2CCN(C)C)-c2cnccc2C(=O)c13 | 0.35 (≈ 0.925 µM) | 2.8 | TWI [25]: 56%; T/C [6]: 381%
41.2 (≈ 104 µM) | CN(C)CCn1nc2c3c(c(NCCNCCO)ccc31)C(=O)c1ccncc1-2 | 0.2 (≈ 0.507 µM) | 206 | T/C [26]: 194%; TWI [7]: 99%
